Active and inactive are the calls of the source. The rule behind the calls is not given here.
Tests used:
[1] = system: HCT-116; assay: Cytotoxicity in human HCT-116 cells assessed as reduction in cell viability incubated for 48 hrs by resazurin dye based assay; assay type: functional; settings: HCT-116, 48 h
Procedure, shortened: (§1)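 Cells seeded at 2000/well, 24 h later exposed to serial dilutions (0.1% DMSO vehicle) in complete medium for 48 h; resazurin (2 mg/mL stock) then added for 16 h; fluorescence at 544 nm excitation/595 nm emission, proportional to living cells. Triplicate wells, repeated twice; IC50 from concentration-response.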

[2] = system: HCT-116; assay: Induction of cell cycle arrest in human HCT-116 cells assessed as increase in G2/M cell population level at 20 uM incubated for 24 hrs by propidium iodide /RNase staining based flow cytometry relative to control; assay type: functional
Procedure, shortened: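 HCT116 cells (6 × 10^4/well, six-well plates) treated after 24 h for 24 h (12.5 or 15 μM for one conjugate, 20 μM for others; 0.1% DMSO vehicle); floating and trypsinized cells fixed in 70% ethanol at 4 °C overnight, stained with PI/RNase 15 min at room temperature, DNA content by flow cytometry; phase distribution versus control.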

[3] = system: A549; assay: Cytotoxicity in human A549 cells assessed as reduction in cell viability incubated for 48 hrs by resazurin dye based assay; assay type: functional; settings: A549, 48 h; procedure, shortened: as §1
[4] = system: HCT-116; assay: Induction of apoptosis in human HCT-116 cells assessed as increase in early apoptosis level at 40 uM incubated for 24 hrs by annexin-V/propidium iodide staining based flow cytometry relative to control; assay type: functional, cell-based
Procedure, shortened: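 HCT116 cells were seeded at 6 × 10^4 cells/well and treated 24 h later in medium containing 0.1% DMSO, with DMSO alone as the control. Floating and trypsinized adherent cells were pooled and washed in binding buffer. They were stained with Annexin V/PI for 15 min at room temperature and read by flow cytometry. Early apoptotic cells were FITC+/PI−; late apoptotic cells were FITC+/PI+.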

[5] = system: HCT-116; assay: Induction of apoptosis in human HCT-116 cells assessed as increase in late apoptosis level at 40 uM incubated for 48 hrs by annexin-V/propidium iodide staining based flow cytometry relative to control
[6] = system: HT-29; assay: Cytotoxicity in human HT-29 cells assessed as reduction in cell viability incubated for 48 hrs by resazurin dye based assay; assay type: functional; settings: HT-29, 48 h; procedure, shortened: as §1
[7] = system: NCI-H1299; assay: Cytotoxicity in human NCI-H1299 cells assessed as reduction in cell viability incubated for 48 hrs by resazurin dye based assay; assay type: functional; settings: NCI-H1299, 48 h; procedure, shortened: as §1

SMILES	IC50 [1] [µM]	Activity [2]	IC50 [3] [µM]	Activity [4]	Activity [5]	IC50 [6] [µM]	IC50 [7] [µM]
CC(=O)OC[C@H]1O[C@@H](n2[se]c3ccccc3c2=O)[C@H](OC(C)=O)[C@@H](OC(C)=O)[C@@H]1OC(C)=O	18	Active	20.4	Active	Active	11.9	19
CC(=O)OC[C@H]1O[C@@H](n2[se]c3ccccc3c2=O)[C@H](OC(C)=O)[C@@H](OC(C)=O)[C@H]1OC(C)=O	17.8	Active	25.2	Active	Active	19.3	21.6
CC(=O)OC[C@H]1O[C@@H](O[C@H]2[C@H](OC(C)=O)[C@@H](OC(C)=O)[C@H](n3[se]c4ccccc4c3=O)O[C@@H]2COC(C)=O)[C@H](OC(C)=O)[C@@H](OC(C)=O)[C@H]1OC(C)=O	24.2	Active	36.5	Active	Active	32.3	34

From ChEMBL document CHEMBL4715820, “Aglycone Ebselen and β-d-Xyloside Primed Glycosaminoglycans Co-contribute to Ebselen β-d-Xyloside-Induced Cytotoxicity” (J Med Chem, 2018)
